Measured values taken from ChEMBL document CHEMBL1122780, “Trequinsin, a potent new antihypertensive vasodilator in the series of 2-(arylimino)-3-alkyl-9,10-dimethoxy-3,4,6,7-tetrahydro-2H-py rim ido [6,1-a]isoquinolin-4-ones” (J Med Chem, 1984).

Tests used:
Felis catus [1] = test: Dose estimated to produce 25 mm Hg fall in mean systemic blood pressure of anesthetized cat at 10 min after administration; type: functional
Rattus norvegicus [2] = test: Difference in systolic blood pressure of SH rats observed prior to the first application and 2 hr after the fifth application at the oral dose of 5 mg/kg was expressed as Delta BP; type: functional, Artery
Method in brief: (§1)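 Male spontaneously hypertensive rats (Wistar–Okamoto, 250–300 g, 12–16 weeks), conscious. Dosed orally once daily for 5 days in 0.9% NaCl or 0.5% carboxymethylcellulose (10 mL/kg); vehicle control group. Rats warmed at 37–38 °C for 10 min, then systolic pressure taken by tail-cuff (piezoelectric pulse detection). ΔBP = pre-first-dose minus 2 h after fifth dose; mean ± SEM, six animals.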

Rattus norvegicus [3] = test: Difference in systolic blood pressure of SH rats observed prior to the first application and 2 hr after the fifth application at the oral dose of 25 mg/kg was expressed as Delta BP; type: functional, Artery; method in brief: as §1
Felis catus [4] = test: Blood pressure lowering activity in anesthetized cats after intravenous administration of […] of compound; type: functional
[5] = Compound was tested for toxicity in mice after intraperitoneal administration; type: organism-based; settings: mouse, in vivo, ip
Method in brief: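 Mice (18–22 g), either sex. Compound dissolved in distilled water or suspended in 0.5% (carboxymethyl)cellulose and given ip at 10, 30, 100, 300 and 1000 mg/kg, 1 mL/100 g body weight. Animals observed for 48 h; approximate LD50 calculated by the Campbell and Richter method.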

Rattus norvegicus [6] = test: Delta BP refers to difference in systolic blood pressure of SH rats observed prior to the first application and 2 hr after the fifth application at the oral dose of 3 mg/kg; type: functional, Artery; method in brief: as §1
Rattus norvegicus [7] = test: Difference in systolic blood pressure of SH rats observed prior to the first application and 2 hr after the fifth application at the oral dose of 10 mg/kg was expressed as Delta BP; type: functional, Artery; method in brief: as §1

SMILES: CCc1cccc(C(C)C)c1Nc1cc2n(c(=O)n1)CCc1cc(OC)c(OC)cc1-2.Cl
- ED25 (Felis catus [1]): 3 mg/kg

SMILES: COc1cc2c(cc1OC)-c1cc(=Nc3c(C)cccc3C(C)C)n(C)c(=O)n1CC2.Cl
- ED25 (Felis catus [1]): 1 mg/kg
- Delta blood pressure (Rattus norvegicus [2]): 0 mmHg

SMILES: COc1cc2c(cc1OC)-c1cc(Nc3ccccc3Cl)nc(=O)n1CC2.Cl
- ED25 (Felis catus [1]): 1.4 mg/kg
- Delta blood pressure (Rattus norvegicus [3]): 0 mmHg

SMILES: COc1cc2c(cc1OC)-c1cc(=Nc3ccc(C)cc3C)n(C)c(=O)n1CC2.Cl
- ED25 (Felis catus [1]): 10 mg/kg

SMILES: COc1cc2c(cc1OC)-c1cc(Nc3c(C)cccc3C(C)(C)C)nc(=O)n1CC2.Cl
- ED25 (Felis catus [1]): 1.8 mg/kg
- Delta blood pressure (Rattus norvegicus [3]): 0 mmHg

SMILES: CCn1c(=Nc2c(C)cc(C)cc2C)cc2n(c1=O)CCc1cc(OC)c(OC)cc1-2.Cl
- ED25 (Felis catus [4]): 0.025 mg/kg
- ED25 (Felis catus [1]): 0.1 mg/kg
- Delta blood pressure (Rattus norvegicus [2]): -20 mmHg
- LD50 [5]: 65 mg/kg

SMILES: CCc1cccc(C(C)CC)c1N=c1cc2n(c(=O)n1C)CCc1cc(OC)c(OC)cc1-2.Cl (centres undefined)
- ED25 (Felis catus [1]): 3.5 mg/kg
- Delta blood pressure (Rattus norvegicus [3]): -20 mmHg

SMILES: COc1cc2c(cc1OC)-c1cc(N(C)c3c(C)cc(C)cc3C)nc(=O)n1CC2.Cl
- ED25 (Felis catus [4]): 0.03 mg/kg
- ED25 (Felis catus [1]): 0.03 mg/kg
- Delta blood pressure (Rattus norvegicus [2]): -45 mmHg
- LD50 [5]: 27 mg/kg

SMILES: COc1cc(Nc2cc3n(c(=O)n2)CCc2cc(OC)c(OC)cc2-3)cc(OC)c1.Cl
- ED25 (Felis catus [1]): 3.4 mg/kg

SMILES: COc1cc2c(cc1OC)-c1cc(Nc3cc(OC)c(OC)c(OC)c3)nc(=O)n1CC2.Cl
- ED25 (Felis catus [1]): 0.8 mg/kg

SMILES: COc1cc2c(cc1OC)-c1cc(Nc3c(Cl)cc(Cl)cc3Cl)nc(=O)n1CC2.Cl
- ED25 (Felis catus [1]): 0.5 mg/kg

SMILES: COc1cc2c(cc1OC)-c1cc(Nc3ccc(C)c(Cl)c3Cl)nc(=O)n1CC2.Cl
- ED25 (Felis catus [1]): 5 mg/kg
- Delta blood pressure (Rattus norvegicus [3]): -19 mmHg

SMILES: COc1cc2c(cc1OC)-c1cc(Nc3c(C)cc(C)cc3C)nc(=O)n1CC2.Cl
- ED25 (Felis catus [4]): 0.2 mg/kg
- ED25 (Felis catus [1]): 0.2 mg/kg
- Delta blood pressure (Rattus norvegicus [2]): -37 mmHg
- LD50 [5]: 82.5 mg/kg

SMILES: COc1cc2c(cc1OC)-c1cc(=Nc3c(C)cc(C)cc3C)n(CP(C)(C)=O)c(=O)n1CC2.Cl
- ED25 (Felis catus [4]): 0.5 mg/kg
- ED25 (Felis catus [1]): 0.1 mg/kg
- Delta blood pressure (Rattus norvegicus [2]): -33 mmHg
- LD50 [5]: 65 mg/kg

SMILES: COc1cc2c(cc1OC)-c1cc(Nc3c(C)cccc3C(C)C)nc(=O)n1CC2.Cl
- ED25 (Felis catus [1]): 2.2 mg/kg

SMILES: COc1cc2c(cc1OC)-c1cc(=Nc3c(F)cccc3F)n(CP(C)(C)=O)c(=O)n1CC2.Cl
- ED25 (Felis catus [1]): 0.4 mg/kg
- Delta blood pressure (Rattus norvegicus [3]): 0 mmHg

SMILES: CCOc1ccccc1Nc1cc2n(c(=O)n1)CCc1cc(OC)c(OC)cc1-2.Cl
- ED25 (Felis catus [1]): 1.2 mg/kg
- Delta blood pressure (Rattus norvegicus [3]): -27 mmHg

SMILES: CCOc1ccc(Nc2cc3n(c(=O)n2)CCc2cc(OC)c(OC)cc2-3)cc1.Cl
- ED25 (Felis catus [1]): 50 mg/kg

SMILES: COc1cc2c(cc1OC)-c1cc(Nc3c(F)cccc3F)nc(=O)n1CC2
- ED25 (Felis catus [1]): 3.5 mg/kg
- Delta blood pressure (Rattus norvegicus [3]): 0 mmHg

SMILES: COc1cc2c(cc1OC)-c1cc(=Nc3c(C)cccc3C)n(C)c(=O)n1CC2
- ED25 (Felis catus [1]): 3.5 mg/kg

SMILES: CCN(c1cc2n(c(=O)n1)CCc1cc(OC)c(OC)cc1-2)c1c(C)cc(C)cc1C
- ED25 (Felis catus [4]): 0.1 mg/kg
- ED25 (Felis catus [1]): 0.025 mg/kg
- Delta blood pressure (Rattus norvegicus [6]): -13 mmHg
- LD50 [5]: 65 mg/kg

SMILES: COc1cc2c(cc1OC)-c1cc(Nc3ccc(Cl)cc3Cl)nc(=O)n1CC2
- ED25 (Felis catus [1]): 1 mg/kg
- Delta blood pressure (Rattus norvegicus [3]): 0 mmHg

SMILES: COc1cc2c(cc1OC)-c1cc(Nc3ccc(C)c(C)c3)nc(=O)n1CC2
- ED25 (Felis catus [1]): 10 mg/kg

SMILES: COc1cc2c(cc1OC)-c1cc(=Nc3c(C)cc(C)cc3C)n(C(C)C)c(=O)n1CC2
- ED25 (Felis catus [1]): 0.1 mg/kg
- Delta blood pressure (Rattus norvegicus [7]): -34 mmHg

SMILES: COc1cc2c(cc1OC)-c1cc(Nc3cc(C)cc(C)c3)nc(=O)n1CC2
- ED25 (Felis catus [1]): 3 mg/kg

SMILES: COc1cc2c(cc1OC)-c1cc(=Nc3c(Cl)cc(Cl)cc3Cl)n(C)c(=O)n1CC2
- ED25 (Felis catus [1]): 3 mg/kg
- Delta blood pressure (Rattus norvegicus [3]): -21 mmHg

SMILES: COc1cc2c(cc1OC)-c1cc(N(CP(C)(C)=O)c3c(F)cccc3F)nc(=O)n1CC2
- ED25 (Felis catus [1]): 2.4 mg/kg
- Delta blood pressure (Rattus norvegicus [3]): 0 mmHg

SMILES: COc1cc2c(cc1OC)-c1cc(Nc3ccc(O)cc3)nc(=O)n1CC2
- ED25 (Felis catus [1]): 10 mg/kg

SMILES: COc1cc2c(cc1OC)-c1cc(Nc3ccc(C)cc3C)nc(=O)n1CC2
- ED25 (Felis catus [1]): 1 mg/kg
- Delta blood pressure (Rattus norvegicus [3]): -41 mmHg

SMILES: COc1cc2c(cc1OC)-c1cc(Nc3ccc(C)c(N)c3)nc(=O)n1CC2
- ED25 (Felis catus [1]): 2.4 mg/kg

SMILES: CCc1ccccc1Nc1cc2n(c(=O)n1)CCc1cc(OC)c(OC)cc1-2
- ED25 (Felis catus [1]): 10 mg/kg

SMILES: COc1ccc(OC)c(Nc2cc3n(c(=O)n2)CCc2cc(OC)c(OC)cc2-3)c1
- ED25 (Felis catus [1]): 50 mg/kg

SMILES: COc1cc2c(cc1OC)-c1cc(N(c3c(C)cc(C)cc3C)C(C)C)nc(=O)n1CC2
- ED25 (Felis catus [1]): 0.5 mg/kg
- Delta blood pressure (Rattus norvegicus [2]): -37 mmHg

SMILES: COc1cc2c(cc1OC)-c1cc(Nc3ccccc3C(=O)O)nc(=O)n1CC2
- ED25 (Felis catus [1]): 50 mg/kg

SMILES: COc1cc2c(cc1OC)-c1cc(Nc3c(Cl)cccc3Cl)nc(=O)n1CC2
- ED25 (Felis catus [1]): 2 mg/kg

SMILES: CCCCN(c1cc2n(c(=O)n1)CCc1cc(OC)c(OC)cc1-2)c1c(C)cc(C)cc1C
- ED25 (Felis catus [1]): 0.08 mg/kg

SMILES: COc1cc2c(cc1OC)-c1cc(Nc3c(C)cccc3C)nc(=O)n1CC2
- ED25 (Felis catus [1]): 0.1 mg/kg
- Delta blood pressure (Rattus norvegicus [2]): -27 mmHg

SMILES: COc1cc2c(cc1OC)-c1cc(Nc3ccc(Cl)cc3)nc(=O)n1CC2
- ED25 (Felis catus [1]): 50 mg/kg

SMILES: COc1cc2c(cc1OC)-c1cc(N(C(C)=O)c3c(C)cc(C)cc3C)nc(=O)n1CC2
- ED25 (Felis catus [4]): 0.25 mg/kg
- ED25 (Felis catus [1]): 0.25 mg/kg
- Delta blood pressure (Rattus norvegicus [7]): -24 mmHg
- LD50 [5]: 825 mg/kg

SMILES: COc1cc2c(cc1OC)-c1cc(=Nc3c(F)cccc3F)n(C)c(=O)n1CC2
- ED25 (Felis catus [1]): 0.5 mg/kg
- Delta blood pressure (Rattus norvegicus [7]): 0 mmHg

SMILES: COc1cc2c(cc1OC)-c1cc(Nc3cccc(C(F)(F)F)c3)nc(=O)n1CC2
- ED25 (Felis catus [1]): 2 mg/kg

SMILES: N/N=c1\[nH][nH]/c(=N\N)c2ccccc12 [DIHYDRALAZINE]
- ED25 (Felis catus [1]): 1 mg/kg
- Delta blood pressure (Rattus norvegicus [2]): -60 mmHg

SMILES: Nc1cc(N2CCCCC2)nc(N)[n+]1[O-] [MINOXIDIL]
- ED25 (Felis catus [1]): 1.2 mg/kg
- Delta blood pressure (Rattus norvegicus [2]): -51.2 mmHg
